Results pooled from the literature.
Compare with care: the assays were run in different laboratories.

C[C@H]1O[C@@H](O[C@H]2[C@@H](O)C[C@H](O[C@H]3[C@@H](O)C[C@H](O[C@H]4CC[C@@]5(C)[C@H](CC[C@@H]6[C@@H]5C[C@@H](O)[C@]5(C)[C@@H](C7=CC(=O)OC7)CC[C@]65O)C4)O[C@@H]3C)O[C@@H]2C)C[C@H](O)[C@@H]1O — efflux ratio (Caco-2; 5 µM, 1 h): 6.6
COc1cc(C(=O)NC2CCN(C)CC2)c(F)cc1Nc1ncc(C(F)(F)F)c(Oc2cccc3c2C(=O)N(C)C3)n1 — Cmax (human, plasma; oral, 25 mg, single dose, patients): 200 nM
Cc1nc2ccc(F)cc2n1-c1nc(N)c(F)c(Nc2ccc(C(F)(F)F)cc2)n1 — bioavailability (cynomolgus monkey, plasma; oral, 2 mg/kg): 66%
CN1CCC(c2ccccc2CC(C)(C)Nc2nc(N3CCOCC3)nc(-n3c(C(F)F)nc4ccccc43)n2)CC1 — Vd (cynomolgus monkey, plasma; intravenous, 2 mg/kg, single dose): 8 L/kg
CC(C)(O)c1cn(-c2ccc(-c3cc(F)c(CO)c(S(C)(=O)=O)c3)cc2)c(C(C)(C)c2cccc(F)c2Cl)n1 — Vd (male cynomolgus monkey, plasma; intravenous, 1 mg/kg, single dose): 3.2 L/kg
Nc1cc(N2CCCCC2)nc(N)[n+]1[O-] — efflux ratio (Caco-2; 10 µM, 2 h, pH 7.4): 1.72
CC(C)(O)c1cn(-c2ccc(-c3cc(F)c(CO)c(S(C)(=O)=O)c3)cc2F)c(C(C)(C)c2c(Cl)cccc2Cl)n1 — bioavailability (male cynomolgus monkey, plasma; oral, 3 mg/kg, single dose): 42%
CCc1nc2c(C)cc(N3CCN(CC(=O)N4CC(O)C4)CC3)cn2c1N(C)c1nc(-c2ccc(F)cc2)c(C#N)s1 — Cmax (human, plasma; oral, 20 mg, single dose, fed, healthy volunteers): 89 ng/mL
CC(C)(O)c1cn(-c2ccc(-c3cccc(S(C)(=O)=O)c3)cc2)c(C(C)(C)c2ccccc2Cl)n1 — Vd (male cynomolgus monkey, plasma; intravenous, 1 mg/kg, single dose): 1.3 L/kg
CO[C@H]1CC[C@H](N2C(=O)CNc3ncc(-c4ccc(C(C)(C)O)nc4)nc32)CC1 — Cmax (human, plasma; oral, 45 mg, patients): 269 ng/mL
C=CC(=O)N1CC2CC(n3nc(-c4ccc(C(=O)Nc5ccccn5)cc4)c4c(N)ncnc43)CC2C1 (stereo not drawn) — Tmax (SCID mouse, plasma; oral, 1 mg/kg): 15 min
CC(C)(C)c1ccc(O)c(CN(Cc2cc(C(C)(C)C)ccc2O)C2CCC(NC(N)=O)CC2)c1 (stereo not drawn) — Tmax (male C57BL/6 mouse, brain; intraperitoneal, 5 mg/kg, single dose): 30 min
